Source: PMC3475971 (Analytical and Bioanalytical Chemistry, 2012)

Key:
Format in all cases: binding
[1] = test system: GAK; experiment: Thermal shift assay; details: thermal shift assay performed as described in [32]
[2] = target: T1, cyclin G-associated kinase (GAK) (Homo sapiens, UniProt O14976); experiment: Fragment screening by zonal weak affinity chromatography
T1 sequence (O14976 20-347): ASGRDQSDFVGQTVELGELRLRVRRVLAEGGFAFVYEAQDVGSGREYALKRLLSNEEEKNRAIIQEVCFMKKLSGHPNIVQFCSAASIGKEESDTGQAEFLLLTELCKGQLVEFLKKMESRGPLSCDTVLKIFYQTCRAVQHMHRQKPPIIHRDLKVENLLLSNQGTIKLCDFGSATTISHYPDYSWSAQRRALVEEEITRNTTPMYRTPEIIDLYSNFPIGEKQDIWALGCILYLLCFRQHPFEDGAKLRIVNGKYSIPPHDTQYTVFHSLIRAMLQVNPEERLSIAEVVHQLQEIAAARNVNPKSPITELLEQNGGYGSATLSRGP

[3] = target: T1, cyclin G-associated kinase (GAK); experiment: Frontal affinity chromatography on GAK capillary column
How it was run: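 Human GAK residues 20–347 expressed in E. coli Rosetta (DE3), Ni-NTA and gel-filtration purified, tag removed with TEV protease, then coupled by reductive amination to aldehyde-silica capillary (100 × 0.5 mm). Frontal analysis: 20 mM ammonium acetate pH 6.8, 18 μL/min, 22 °C. Ligand 0.025–0.750 mM, UV 214 nm; DMSO void marker. Saturation moles versus concentration fitted (one-site plus linear nonspecific) for Btot and KD.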

Row | Compound | increase of melting temperature (ΔTm) of GAK [1] | Kd [2] | Kd [3]
1 | O=c1c(O)c(-c2ccc(O)c(O)c2)oc2cc(O)cc(O)c12 [Quercetin] | 9.4 °C | – | –
2 | Nc1ncnc2c1ncn2[C@@H]1O[C@H](CO)[C@@H](O)[C@H]1O [adenosine] | – | 41 µM | 63 µM
